From ChEMBL document CHEMBL1155372, “Design and synthesis of novel deoxybenzoin derivatives as FabH inhibitors and anti-inflammatory agents” (Bioorg Med Chem Lett, 2010)
Converted amounts (≈) assume the structure as drawn. The source made the active and inactive calls. The rule behind the calls is not given here.

Assays:
Candida albicans = test: Antifungal activity against Candida albicans ATCC 10231; format: functional
Aspergillus niger = test: Antifungal activity against Aspergillus niger ATCC 16404; format: functional
Trichophyton rubrum = test: Antifungal activity against Trichophyton rubrum ATCC 10218
Escherichia coli = test: Antibacterial activity against Escherichia coli ATCC 35218; format: functional
Bacillus subtilis = test: Antibacterial activity against Bacillus subtilis ATCC 6633; format: functional
Pseudomonas aeruginosa = test: Antibacterial activity against Pseudomonas aeruginosa ATCC 2785; format: functional
Staphylococcus aureus = test: Antibacterial activity against Staphylococcus aureus ATCC 6538; format: functional
[1] = Inhibition of Escherichia coli FabH expressed after 25 mins by liquid scintillation counting
AGS [2] = test: Cytotoxicity against human AGS cells at 15 to 60 umol/L after 48 hrs by MTT assay; format: cell-based
Procedure, shortened: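 AGS gastric cells incubated with test agent at serial concentrations of 15, 30 and 60 μmol L⁻¹. Viability read by MTT assay 48 h later. Values are means ± SEM of 4–6 experiments.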

AGS [3] = test: Inhibition of Escherichia coli-stimulated IL-8 production in human AGS cells at 15 to 60 umol/L after 12 hrs by ELISA; format: functional, cell-based
Procedure, shortened: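 AGS gastric mucosal cells stimulated with Escherichia coli water extract to induce IL-8 production, with agent added at 15, 30 and 60 μmol L⁻¹. IL-8 released was measured in pg mL⁻¹ and compared with extract-stimulated control. Values are means ± SEM of 3–5 experiments.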

Compound | MIC (Candida albicans) [µg/mL] | MIC (Aspergillus niger) [µg/mL] | MIC (Trichophyton rubrum) [µg/mL] | MIC (Escherichia coli) [µg/mL] | MIC (Bacillus subtilis) [µg/mL] | MIC (Pseudomonas aeruginosa) [µg/mL] | MIC (Staphylococcus aureus) [µg/mL] | IC50 [1] [µM] | Activity (AGS [2]) | inhibition (AGS [3])
O=C(Cc1ccc(F)cc1)c1ccc(O)cc1O | > 50 | > 50 | > 50 |  |  |  |  |  |  | 
Oc1ccc(/C(Cc2ccc(F)cc2)=N\c2ccc(Cl)cc2)cc1O | > 50 | > 50 | > 50 | 6.25 (≈ 17.6 µM) | 25 (≈ 70.3 µM) | 6.25 (≈ 17.6 µM) | 25 (≈ 70.3 µM) |  |  | 
O=[N+]([O-])c1ccc(/N=C(/Cc2ccc(F)cc2)c2ccc(O)c(O)c2)cc1 | > 50 | > 50 | > 50 | 25 (≈ 68.2 µM) | 50 (≈ 136 µM) | 25 (≈ 68.2 µM) | 50 (≈ 136 µM) |  |  | 
O=[N+]([O-])c1ccc(/N=C(/Cc2ccc(Cl)cc2)c2ccc(O)cc2O)cc1 | > 50 | > 50 | > 50 | 6.25 (≈ 16.3 µM) | 25 (≈ 65.3 µM) | 6.25 (≈ 16.3 µM) | 12.5 (≈ 32.7 µM) | 8.7 |  | 
Oc1ccc(/N=C(/Cc2ccc(Cl)cc2)c2ccc(O)c(O)c2)cc1 | > 50 | > 50 | > 50 | 25 (≈ 70.7 µM) | 50 (≈ 141 µM) | 50 (≈ 141 µM) | 50 (≈ 141 µM) |  |  | 
O=[N+]([O-])c1ccc(/N=C(/Cc2ccc(Cl)cc2)c2ccc(O)c(O)c2O)cc1 | > 50 | > 50 | > 50 | 50 (≈ 125 µM) | 50 (≈ 125 µM) | 50 (≈ 125 µM) | 50 (≈ 125 µM) |  |  | 
Cc1ccc(/N=C(/Cc2ccc(F)cc2)c2ccc(O)c(O)c2)cc1 | > 50 | > 50 | > 50 | 25 (≈ 74.5 µM) | 25 (≈ 74.5 µM) | 50 (≈ 149 µM) | 12.5 (≈ 37.3 µM) |  |  | 
Oc1ccc(/C(Cc2ccc(Cl)cc2)=N\c2ccc(Br)cc2)c(O)c1O | > 50 | > 50 | > 50 | 12.5 (≈ 28.9 µM) | 50 (≈ 116 µM) | 25 (≈ 57.8 µM) | 50 (≈ 116 µM) |  |  | 
O=C(Cc1ccc(Cl)cc1)c1ccc(O)c(O)c1 | > 50 | > 50 | > 50 |  |  |  |  |  |  | 
Oc1ccc(/N=C(/Cc2ccc(Cl)cc2)c2ccc(O)c(O)c2O)cc1 | > 50 | > 50 | > 50 | 25 (≈ 67.6 µM) | 50 (≈ 135 µM) | 50 (≈ 135 µM) | 25 (≈ 67.6 µM) |  |  | 
O=[N+]([O-])c1ccc(/N=C(/Cc2ccc(F)cc2)c2ccc(O)c(O)c2O)cc1 | > 50 | > 50 | > 50 | 25 (≈ 65.4 µM) | 50 (≈ 131 µM) | 25 (≈ 65.4 µM) | 25 (≈ 65.4 µM) |  |  | 
O=[N+]([O-])c1ccc(/N=C(/Cc2ccc(Cl)cc2)c2ccc(O)c(O)c2)cc1 | > 50 | > 50 | > 50 | 25 (≈ 65.3 µM) | 25 (≈ 65.3 µM) | 25 (≈ 65.3 µM) | 12.5 (≈ 32.7 µM) |  |  | 
Oc1ccc(/C(Cc2ccc(Cl)cc2)=N\c2ccc(Cl)cc2)c(O)c1O | > 50 | > 50 | > 50 | 12.5 (≈ 32.2 µM) | 50 (≈ 129 µM) | 25 (≈ 64.4 µM) | 50 (≈ 129 µM) |  |  | 
O=C(Cc1ccc(Cl)cc1)c1ccc(O)cc1O | > 50 | > 50 | > 50 |  |  |  |  |  |  | 
O=C(Cc1ccc(Cl)cc1)c1ccc(O)c(O)c1O | > 50 | > 50 | > 50 |  |  |  |  |  |  | 
Cc1ccc(/N=C(/Cc2ccc(Cl)cc2)c2ccc(O)c(O)c2)cc1 | > 50 | > 50 | > 50 | 25 (≈ 71.1 µM) | 50 (≈ 142 µM) | 50 (≈ 142 µM) | 50 (≈ 142 µM) |  |  | 
O=C(Cc1ccc(F)cc1)c1ccc(O)c(O)c1 | > 50 | > 50 | > 50 |  |  |  |  |  |  | 
CC1(C)S[C@@H]2[C@H](NC(=O)Cc3ccccc3)C(=O)N2[C@H]1C(=O)O [PENICILLIN G] |  |  |  | 6.25 (≈ 18.7 µM) | 1.56 (≈ 4.67 µM) | 6.25 (≈ 18.7 µM) | 1.56 (≈ 4.67 µM) |  |  | 
Cc1ccc(/N=C(/Cc2ccc(Cl)cc2)c2ccc(O)c(O)c2O)cc1 | > 50 | > 50 | > 50 | 50 (≈ 136 µM) | 25 (≈ 68 µM) | 50 (≈ 136 µM) | 25 (≈ 68 µM) |  |  | 
Oc1ccc(/C(Cc2ccc(Cl)cc2)=N\c2ccc(Cl)cc2)cc1O | > 50 | > 50 | > 50 | 6.25 (≈ 16.8 µM) | 50 (≈ 134 µM) | 6.25 (≈ 16.8 µM) | 50 (≈ 134 µM) |  |  | 
Oc1ccc(/C(Cc2ccc(F)cc2)=N\c2ccc(Br)cc2)c(O)c1O | > 50 | > 50 | > 50 | 25 (≈ 60.1 µM) | 25 (≈ 60.1 µM) | 25 (≈ 60.1 µM) | 25 (≈ 60.1 µM) |  |  | 
NC[C@H]1O[C@H](O[C@H]2[C@H](O)[C@@H](O[C@H]3O[C@H](CO)[C@@H](O)[C@H](N)[C@H]3O)[C@H](N)C[C@@H]2N)[C@H](N)[C@@H](O)[C@@H]1O [BEKANAMYCIN] |  |  |  | 3.12 (≈ 6.46 µM) | 0.39 (≈ 0.807 µM) | 3.12 (≈ 6.46 µM) | 1.56 (≈ 3.23 µM) |  |  | 
Oc1ccc(/C(Cc2ccc(F)cc2)=N\c2ccc(Br)cc2)cc1O | > 50 | > 50 | > 50 | 12.5 (≈ 31.2 µM) | 25 (≈ 62.5 µM) | 25 (≈ 62.5 µM) | 50 (≈ 125 µM) |  |  | 
Oc1ccc(/C(Cc2ccc(Cl)cc2)=N\c2ccc(Br)cc2)cc1O | > 50 | > 50 | > 50 | 12.5 (≈ 30 µM) | 25 (≈ 60 µM) | 12.5 (≈ 30 µM) | 25 (≈ 60 µM) |  |  | 
CC(=O)Oc1ccccc1C(=O)O [ASPIRIN] |  |  |  |  |  |  |  |  | Non-toxic | Active
O=C(Cc1ccc(F)cc1)c1ccc(O)c(O)c1O | > 50 | > 50 | > 50 |  |  |  |  |  |  | 

Now from value to molecule, other results behind:

MIC (Candida albicans) [µg/mL] | MIC (Aspergillus niger) [µg/mL] | MIC (Trichophyton rubrum) [µg/mL] | MIC (Escherichia coli) [µg/mL] | MIC (Bacillus subtilis) [µg/mL] | MIC (Pseudomonas aeruginosa) [µg/mL] | MIC (Staphylococcus aureus) [µg/mL] | IC50 [1] [µM] | Compound | Activity (AGS [2]) | inhibition (AGS [3])
> 50 | > 50 | > 50 | 12.5 (≈ 37.1 µM) | 50 (≈ 148 µM) | 25 (≈ 74.1 µM) | 25 (≈ 74.1 µM) |  | Oc1ccc(/N=C(/Cc2ccc(F)cc2)c2ccc(O)cc2O)cc1 |  | 
> 50 | > 50 | > 50 | 6.25 (≈ 17.1 µM) | 50 (≈ 136 µM) | 12.5 (≈ 34.1 µM) | 50 (≈ 136 µM) | 28.7 | O=[N+]([O-])c1ccc(/N=C(/Cc2ccc(F)cc2)c2ccc(O)cc2O)cc1 |  | 
> 50 | > 50 | > 50 | 0.78 (≈ 2.1 µM) | 25 (≈ 67.2 µM) | 1.56 (≈ 4.2 µM) | 25 (≈ 67.2 µM) | 1.8 | Oc1ccc(/C(Cc2ccc(Cl)cc2)=N\c2ccc(Cl)cc2)c(O)c1 | Non-toxic | 
> 50 | > 50 | > 50 | 6.25 (≈ 17.7 µM) | 25 (≈ 70.7 µM) | 12.5 (≈ 35.3 µM) | > 50 | 20.5 | Oc1ccc(/N=C(/Cc2ccc(Cl)cc2)c2ccc(O)cc2O)cc1 |  | 
> 50 | > 50 | > 50 | 25 (≈ 70.8 µM) | 50 (≈ 142 µM) | 50 (≈ 142 µM) | 50 (≈ 142 µM) | 63.4 | Oc1ccc(/N=C(/Cc2ccc(F)cc2)c2ccc(O)c(O)c2O)cc1 |  | 
> 50 | > 50 | > 50 | 3.12 (≈ 7.81 µM) | 50 (≈ 125 µM) | 6.25 (≈ 15.6 µM) | 50 (≈ 125 µM) | 8.3 | Oc1ccc(/C(Cc2ccc(F)cc2)=N\c2ccc(Br)cc2)c(O)c1 |  | 
> 50 | > 50 | > 50 | 12.5 (≈ 35.5 µM) | 25 (≈ 71.1 µM) | 12.5 (≈ 35.5 µM) | 12.5 (≈ 35.5 µM) | 15.1 | Cc1ccc(/N=C(/Cc2ccc(Cl)cc2)c2ccc(O)cc2O)cc1 |  | 
> 50 | > 50 | > 50 | 25 (≈ 74.5 µM) | 25 (≈ 74.5 µM) | 25 (≈ 74.5 µM) | 25 (≈ 74.5 µM) | 35.3 | Cc1ccc(/N=C(/Cc2ccc(F)cc2)c2ccc(O)cc2O)cc1 |  | 
> 50 | > 50 | > 50 | 3.12 (≈ 7.5 µM) | 12.5 (≈ 30 µM) | 3.12 (≈ 7.5 µM) | 25 (≈ 60 µM) | 9.1 | Oc1ccc(/C(Cc2ccc(Cl)cc2)=N\c2ccc(Br)cc2)c(O)c1 |  | 
> 50 | > 50 | > 50 | 1.56 (≈ 4.39 µM) | 50 (≈ 141 µM) | 1.56 (≈ 4.39 µM) | 50 (≈ 141 µM) | 3.9 | Oc1ccc(/C(Cc2ccc(F)cc2)=N\c2ccc(Cl)cc2)c(O)c1 |  | 
> 50 | > 50 | > 50 | 12.5 (≈ 33.6 µM) | 50 (≈ 134 µM) | 12.5 (≈ 33.6 µM) | 50 (≈ 134 µM) |  | Oc1ccc(/C(Cc2ccc(F)cc2)=N\c2ccc(Cl)cc2)c(O)c1O |  | 
> 50 | > 50 | > 50 | 50 (≈ 148 µM) | 25 (≈ 74.1 µM) | 50 (≈ 148 µM) | 50 (≈ 148 µM) |  | Oc1ccc(/N=C(/Cc2ccc(F)cc2)c2ccc(O)c(O)c2)cc1 |  | 
> 50 | > 50 | > 50 | 50 (≈ 142 µM) | 50 (≈ 142 µM) | 50 (≈ 142 µM) | 50 (≈ 142 µM) |  | Cc1ccc(/N=C(/Cc2ccc(F)cc2)c2ccc(O)c(O)c2O)cc1 |  | inactive
